Source: ChEMBL document CHEMBL4145683, “Total Synthesis and Structure-Activity Relationships Study of Odilorhabdins, a New Class of Peptides Showing Potent Antibacterial Activity” (J Med Chem, 2018)
Converted amounts (≈) assume the structure as drawn. The source made the active and inactive calls. The rule behind the calls is not given here.

Assays:
Escherichia coli [1] = experiment: Antimicrobial activity against Escherichia coli ATCC BAA-2469 by broth microdilution method; format: functional
Method in brief: (§1)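 Broth microdilution MIC per CLSI M07-A10, with inoculum prepared by direct colony suspension. Reference strains were from ATCC and NCTC.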

Klebsiella pneumoniae [2] = experiment: Antimicrobial activity against Klebsiella pneumoniae NCTC 13442 by broth microdilution method; format: functional
Method in brief: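 CLSI broth microdilution with direct colony suspension inoculum, per CLSI M07-A10. Reference strain taken from the NCTC collection.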

Escherichia coli [3] = experiment: microbe, parasite or virus in culture; conditions: ATCC 25922
Klebsiella pneumoniae [4] = experiment: Antimicrobial activity against Klebsiella pneumoniae ATCC BAA-2472 by broth microdilution method; format: functional; method in brief: as §1
Klebsiella pneumoniae [5] = experiment: Antimicrobial activity against Klebsiella pneumoniae ATCC 43816 by broth microdilution method; format: functional; method in brief: as §1
Klebsiella pneumoniae [6] = experiment: Antimicrobial activity against Klebsiella pneumoniae ATCC BAA-2473 by broth microdilution method; format: functional; method in brief: as §1
Escherichia coli [7] = experiment: Antimicrobial activity against Escherichia coli ATCC BAA-2452 by broth microdilution method; format: functional; method in brief: as §1
Escherichia coli [8] = experiment: Antimicrobial activity against Escherichia coli ATCC BAA-2340 by broth microdilution method; format: functional; method in brief: as §1
Klebsiella pneumoniae [9] = experiment: Antimicrobial activity against Klebsiella pneumoniae ATCC BAA-1905 by broth microdilution method; format: functional; method in brief: as §1
Enterobacter cloacae = experiment: Antimicrobial activity against Enterobacter cloacae ATCC BAA-2468 by broth microdilution method; format: functional
Klebsiella pneumoniae [10] = experiment: Antimicrobial activity against Klebsiella pneumoniae ATCC BAA-1904 by broth microdilution method; format: functional; method in brief: as §1
Klebsiella pneumoniae [11] = experiment: Antimicrobial activity against Klebsiella pneumoniae ATCC 13883 by broth microdilution method; format: functional; method in brief: as §1
[12] = Inhibition of mammalian protein synthesis in rabbit reticulocyte lysate system incubated for 1 hr by mammalian cell-free transcription-translation assay; parameters: species or system Oryctolagus cuniculus
Klebsiella pneumoniae [13] = experiment: Antimicrobial activity against Klebsiella pneumoniae NCTC 13439 by broth microdilution method; format: functional; method in brief: as §1
Klebsiella pneumoniae [14] = experiment: Antimicrobial activity against Klebsiella pneumoniae ATCC BAA-2146 by broth microdilution method; format: functional; method in brief: as §1
[15] = system: mammalian protein synthesis; experiment: Selectivity index, ratio of IC50 for inhibition of mammalian protein synthesis in rabbit reticulocyte lysate system incubated for 1 hr by mammalian cell-free transcription-translation assay to IC50 for Inhibition of bacterial protein synthesis in cell-free Escherichia coli; format: toxicity
Klebsiella pneumoniae [16] = experiment: Antimicrobial activity against Klebsiella pneumoniae NCTC 13443 by broth microdilution method; format: functional; method in brief: as §1
Escherichia coli [17] = experiment: Inhibition of bacterial protein synthesis in cell-free Escherichia coli incubated for 1 hr and measured for every 20 mins by bacterial cell-free transcription-translation assay; format: functional; conditions: Escherichia coli
Method in brief: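 E. coli cell-free coupled transcription-translation used a GFP gene in pEXP5-CT as template, started with 1 μg plasmid in 50 μL reactions. Feed buffer was added at 30 min, with incubation at 30 °C. Fluorescence (ex 475/em 520 nm) was read every 20 min. IC50 was taken at 1 h after feed addition from a four-parameter log(inhibitor)–response fit. Duplicates.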

Klebsiella pneumoniae [18] = experiment: Antimicrobial activity against Klebsiella pneumoniae NCTC 13438 by broth microdilution method; format: functional; method in brief: as §1
Klebsiella pneumoniae [19] = experiment: Antimicrobial activity against Klebsiella pneumoniae ATCC 13883 infected in neutropenic mouse pulmonary infection model assessed as reduction in lung bacterial load at 80 mg/kg, sc dosed 1 hr post infection and measured 8 hrs post infection relative to untreated control; format: functional
Method in brief: (§2)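 Mice were acclimatized for 5 days and made neutropenic with intraperitoneal cyclophosphamide (150 mg/kg on day 4, 100 mg/kg on day 1 pre-infection). They were infected intranasally with 2 × 10^6 CFU/mouse. At 1 h, a single SC dose was given in 10 mL/kg (6 mice/dose). […] A pretreatment group was sampled at 1 h. At 8 h, lungs were homogenized and plated on TSA for CFU. Analysis was one-way ANOVA with Dunnett's test vs vehicle.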

Klebsiella pneumoniae [20] = experiment: Antimicrobial activity against Klebsiella pneumoniae ATCC 13883 infected in neutropenic mouse pulmonary infection model assessed as reduction in lung bacterial load at 40 mg/kg, sc dosed 1 hr post infection and measured 8 hrs post infection relative to untreated control; format: functional; method in brief: as §2
Klebsiella pneumoniae [21] = experiment: Antimicrobial activity against Klebsiella pneumoniae ATCC 13883 infected in neutropenic mouse pulmonary infection model assessed as reduction in lung bacterial load at 30 mg/kg, iv dosed 1 hr post infection and measured 8 hrs post infection relative to untreated control; format: functional, organism-based
Method in brief: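 Neutropenia induced by intraperitoneal cyclophosphamide (150 mg/kg day 4, 100 mg/kg day 1 before infection); intranasal infection at 2 × 10^6 CFU/mouse. Single iv dose at 10 mL/kg given 1 h post-infection. An untreated group was sacrificed at 1 h for baseline burden. At 8 h, lungs were homogenized, serially diluted and plated on TSA for CFU. Comparison versus vehicle by one-way ANOVA with Dunnett's test.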

[22] = Klebsiella pneumoniae, ATCC 43816, read-out: MIC

Row | SMILES | MIC (Escherichia coli [1]) [mg/L] | MIC (Klebsiella pneumoniae [2]) [mg/L] | MIC (Escherichia coli [3]) [mg/L] | MIC (Klebsiella pneumoniae [4]) [mg/L] | MIC (Klebsiella pneumoniae [5]; [22]) [mg/L] | MIC (Klebsiella pneumoniae [6]) [mg/L] | MIC (Escherichia coli [7]) [mg/L] | MIC (Escherichia coli [8]) [mg/L] | MIC (Klebsiella pneumoniae [9]) [mg/L] | MIC (Enterobacter cloacae) [mg/L] | MIC (Klebsiella pneumoniae [10]) [mg/L] | MIC (Klebsiella pneumoniae [11]) [mg/L] | IC50 [12] [µM] | MIC (Klebsiella pneumoniae [13]) [mg/L] | MIC (Klebsiella pneumoniae [14]) [mg/L] | selectivity ratio at 1 h [15] | MIC (Klebsiella pneumoniae [16]) [mg/L] | IC50 (Escherichia coli [17]) [µM] | MIC (Klebsiella pneumoniae [18]) [mg/L] | other results
1 | N=C(N)NCC/C=C(\NC(=O)[C@H](CCCCN)NC(=O)[C@H](Cc1cnc[nH]1)NC(=O)[C@@H]1CCCN1C(=O)[C@@H](CCCN)NC(=O)CNC(=O)[C@@H](NC(=O)[C@@H](NC(=O)[C@@H](N)CCCCN)[C@@H](O)CN)[C@@H](O)CN)C(=O)N[C@@H](CCCCN)C(=O)NCCCCN | 4 (≈ 3.16 µM) | 8 (≈ 6.33 µM) | 8 (≈ 6.33 µM) | 4 (≈ 3.16 µM) | 4 (≈ 3.16 µM) | 4 (≈ 3.16 µM) | 8 (≈ 6.33 µM) | 8 (≈ 6.33 µM) | 4 (≈ 3.16 µM) | 4 (≈ 3.16 µM) | 2 (≈ 1.58 µM) | 4 (≈ 3.16 µM) | 10.3 | 2 (≈ 1.58 µM) | 2 (≈ 1.58 µM) | 16 | 4 (≈ 3.16 µM) | 0.63 | 4 (≈ 3.16 µM) | MIC (Klebsiella pneumoniae [5]): 4 mg/L (≈ 3.16 µM)
2 | C[C@H](NC(=O)[C@@H](NC(=O)[C@@H](N)CCCCN)[C@@H](O)CN)C(=O)NCC(=O)N[C@H](CCCN)C(=O)N1CCC[C@H]1C(=O)N[C@@H](Cc1cnc[nH]1)C(=O)N[C@@H](CCCCN)C(=O)N/C(=C\CCNC(=N)N)C(=O)O.Cl | – | – | – | – | – | – | – | – | – | – | – | – | – | – | – | – | – | – | – | Activity (Klebsiella pneumoniae [19]): 3 log10CFU/ml; Activity (Klebsiella pneumoniae [20]): 2 log10CFU/ml
3 | C[C@H](NC(=O)[C@@H](NC(=O)[C@@H](N)CCCCN)[C@@H](O)CN)C(=O)NCC(=O)N[C@H](CCCN)C(=O)N1CCC[C@H]1C(=O)N[C@@H](Cc1cnc[nH]1)C(=O)N[C@@H](CCCCN)C(=O)N/C(=C\CCNC(=N)N)C(=O)O | 16 (≈ 15.7 µM) | 4 (≈ 3.92 µM) | 16 (≈ 15.7 µM) | 4 (≈ 3.92 µM) | 4 (≈ 3.92 µM) | 4 (≈ 3.92 µM) | 16 (≈ 15.7 µM) | 16 (≈ 15.7 µM) | 8 (≈ 7.83 µM) | 4 (≈ 3.92 µM) | 4 (≈ 3.92 µM) | 4 (≈ 3.92 µM) | 168 | 4 (≈ 3.92 µM) | 4 (≈ 3.92 µM) | 300 | 4 (≈ 3.92 µM) | 0.55 | 8 (≈ 7.83 µM) | –
4 | O=C(O)c1cn(C2CC2)c2cc(N3CCNCC3)c(F)cc2c1=O [CIPROFLOXACIN] | > 64 | 8 (≈ 24.1 µM) | < 0.25 | > 64 | ≤ 0.125 | > 64 | < 0.125 | > 64 | > 64 | – | 0.5 (≈ 1.51 µM) | 0.5 (≈ 1.51 µM) | – | 32 (≈ 96.6 µM) | > 64 | – | > 64 | – | > 64 | Activity (Klebsiella pneumoniae [21]): Active
